Published values of several laboratories.
Target: LIM domain kinase 1 (LIMK1, Homo sapiens, UniProt P53667)

| Structure (SMILES) | effect on | action | technique | concentration | measurement | value |
| --- | --- | --- | --- | --- | --- | --- |
| C#Cc1cc(-c2cc(Nc3nc(N[C@@H](C)c4ccc(F)cn4)ncc3Cl)n[nH]2)ccc1C=O | enzyme activity | inhibitor |  | 0.2 µM | inhibition | 24.2% |
| C=CC(=O)N1CCC[C@@H](n2nc(-c3ccc(Oc4ccccc4)cc3)c3c(N)ncnc32)C1 | enzyme activity | inhibitor |  | 1 µM | inhibition | 76% |
| CCCCC(=O)Nc1ccc(-c2ccc3ncn(CCC)c(=O)c3c2)cn1 | binding |  | competition with immobilised ligand | 0.5 µM | remaining binding | 96% |
| C1=C/COCc2cc(ccc2OCCN2CCCC2)Nc2nccc(n2)-c2cccc(c2)COC/1 | binding |  |  | 0.1 µM | remaining binding | 82% |
| C[C@H]1CC[C@H](n2c3cnccc3c3cnc(Nc4ccc5c(n4)CCN(C(=O)CO)C5)nc32)CC1 | binding |  | competition with immobilised ligand | 1 µM | remaining binding | 98% |
| CC(C)S(=O)(=O)c1ccc2nccc(Nc3ccc4sc(C5CCCC5)nc4c3)c2c1 | enzyme activity | inhibitor |  | 1 µM | activity vs control | 82% |
| CO[C@@H]1[C@H](N(C)C(=O)c2ccccc2)C[C@H]2O[C@]1(C)n1c3ccccc3c3c4c(c5c6ccccc6n2c5c31)C(=O)NC4 | enzyme activity | inhibitor |  | 1 µM | inhibition | 12% |
| CN1CCN(C(=O)c2ccc(NC(=O)Nc3ccc(N(C)c4ccnc(Nc5ccc(CS(C)(=O)=O)cc5)n4)cc3)cc2)CC1 | binding |  | competition with immobilised ligand | 1 µM | remaining binding | 61% |
